Compound activity from PubChem BioAssay.
Most compounds without a hit are left out; they make up all but 3.1% or so of the library.
Beta cell apopt: beta cell apoptosis inhibition; INS-1E cytokine-induced death, ATP luminescence, 48 h; percent of positive-control rescue, neutral wells zero; AID 435005; protection from apoptosis, % (no concentration beside the values); 0.8% of 300,000 active;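 active = Every replicate reaches about 75%, or at least half do and their mean reaches it too, limit read from the data; inconclusive = At least half of replicates reach the limit but their mean does not; inactive = Under half of replicates reach the limit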;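 note: 0% = cytokine-treated negative control wells and 100% = positive control rescue; higher means more ATP so stronger rescue from cytokine killing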
Calb FLC: C. albicans growth modulation with fluconazole; C. albicans CaCi-2 (fluconazole-resistant clinical isolate) + fluconazole, Alamar Blue growth, 48 h; growth inhibition, % (test concentration not listed); AID 1979; 0.57% of 300,000 active;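 active = growth inhibition above about 58% in most replicates, limit read from the data, passing the limit was not always enough; inconclusive = exactly half the replicates above a set limit; inactive = most replicates below a set limit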;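 note: all wells also contain fluconazole at 8 µg/ml as a sub-toxic cotreatment; 0% = median of DMSO wells and 100% = median of geldanamycin control wells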
T cruzi inh: T. cruzi replication inhibition. 1.4% of 300,000 active. inhibition, % (test concentration not listed). T. cruzi beta-gal in NIH3T3, luminescence, 90 h. AID 1885;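 active = mean inhibition across valid replicates above about 55%, limit read from the data; inconclusive = mean below that limit but half or more replicates reach it; inactive = mean below it, under half of replicates reach it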;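 note: signal also drops with host cell toxicity which is not excluded here; 0% = plate median of DMSO wells and 100% = zero luminescence signal; higher percent means less beta-gal luminescence so fewer parasites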
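Material: NIH/3T3 host cells with β-galactosidase reporter T. cruzi; Input: 5,000 host fibroblasts per well; Medium: DMEM, 2% fetal bovine serum; Compound: 50 nL DMSO compound solution per well; Schedule: 3 h host attachment, then at least 90 h co-culture; Detection: luminescent β-galactosidase signal after 60 min lysis.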
CSC inhib: blocks cancer stem cells; cancer stem cell-like cells viability, luminescence; inhibition, % at 7.5 µM; 1.1% of 300,000 active; in the data active = inhibition above about 75%; inconclusive = no clear call, values can overlap the other calls; tested in HMLE shEcad cells
PolyA inhibitor: inhibitors of polyadenylation in S. cerevisiae | S. cerevisiae SKY197-pL101 polyadenylation reporter, beta-gal luminescence; efflux-impaired pdr1/pdr3 knockout yeast; score 100 = 6 SD above DMSO | activity score, % at 12 µM | 0.02% of 300,000 active | AID 1875;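 active = lowest replicate activity score at least 50, where 100 means six control SD above control mean; inconclusive = lowest score under 50 but half or more replicates reach 50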;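 note: yeast exposed to compound for 9 h at 30 °C; higher score means more reporter readthrough which indicates perturbed polyadenylation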
HIF activator: HIF pathway transcriptional activation | U2OS HRE-luciferase reporter, luminescence; normalized: DMSO 0%, desferrioxamine 100% | activation, % at 7.5 µM (by protocol) | 0.32% of 300,000 active | AID 1910;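 active = mean activation of at least 10% of the iron chelator positive control signal, with at least half of replicates also reaching 10%; inconclusive = mean and replicate majority disagree about reaching 10%; inactive = mean and most replicates under 10%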
* hit, by the source's call; ? = inconclusive; . = no result shown; ! = not confirmed by another sample.

SMILES | Beta cell apopt | Calb FLC | T cruzi inh | CSC inhib | PolyA inhibitor | HIF activator
COc1ccccc1N1CCN(C(=O)c2cc3ccccc3[nH]2)CC1 | -0.6 | 11.5 | -2.5 | 0.9 | 6.0 | -2.4
COc1cc(Br)cc(/C=C/c2ccc3cccc(O)c3n2)c1O | 34.4 | -1.8 | 33.7 | 91.7* | -2.1 | -8.4
Cc1ccc(NP(=O)(c2ccc(N(C)C)cc2NC(=O)c2cccs2)N2CCOCC2)cc1 (stereo unspecified) | 9.3 | 3.2 | 56.6* | 33.5 | -2.1 | -0.1
O=C(NCc1cc([N+](=O)[O-])ccc1O)c1cccnc1Sc1ccccc1Cl | 4.4 | 85.6* | -16.8 | -2.2 | -5.8 | 0.0
CCN(CC)c1ccc(/C=N/NC(=O)CCC(=O)NCc2ccccc2)c(O)c1 | 97.8* | -0.8 | 26.9 | 82.2* | 0.2 | 1.5
CN(Cc1ccccc1)C(=O)COC(=O)CCC(=O)c1ccc(Cl)cc1 | 4.8 | . | . | . | . | .
O=C(Nc1nnc(C2CC2)o1)c1ccc(S(=O)(=O)N2CCCc3ccccc32)cc1 | 27.0 | ? | 58.9* | 22.3 | -6.1 | -0.1
CCOC(=O)/C(=N/Nc1ccccc1)N1CCCc2ccccc21 | 2.2 | -9.9 | 10.5 | 4.8 | -22.2 | -0.2
CC(C)CCOC(=O)C[N+](C)(C)CCOC1CC2CCC1(C)C2(C)C (stereo unspecified) | 31.6 | 102.7* | 60.8* | 0.2 | -10.6 | 0.1
Nc1ccccc1N=Cc1ccc(-c2cccc(Cl)c2)o1 | 7.6 | 3.7 | 43.5 | 76.6* | -30.9 | 1.8
Cc1ccc[n+](CC(=O)Nc2ccc(C)c(C)c2)c1 | -7.7 | 4.8 | -12.4 | -1.8 | -2.0 | 0.7
CN1CCN(c2ccc(S(=O)(=O)N3CCCCC3)cc2NC(=O)COc2cccc(Cl)c2)CC1 | 4.6 | -4.2 | 66.1* | 8.4 | 11.7 | -0.2
Cc1cccc(NC(=O)CCC(=O)N/N=C/c2ccc(O)cc2O)c1 | -0.3 | 6.2 | -8.5 | 79.3* | -19.4 | 1.5
CCCCn1nc(C(=O)NC2=NCCS2)c2ccccc2c1=O | -2.4 | 23.4 | -5.1 | 7.8 | 4.9 | -0.4
O=C(CSc1ccc(-c2ccccn2)nn1)c1ccccc1 | -1.4 | 45.5 | 6.4 | 15.7 | -6.7 | 2.5
COc1ccccc1-c1nnc(Sc2nc([N+](=O)[O-])nn2C)o1 | -60.8 | -11.7 | 57.7* | 13.5 | -5.2 | 0.9
Cc1ccc([N+](=O)[O-])cc1S(=O)(=O)n1ccnc1C | -2.7 | -5.9 | -10.0 | . | -2.8 | -0.1
COC(=O)C1CCN(C(=O)COC(=O)c2ccc(N3CCCC3=O)cc2)CC1 | -4.2 | . | . | -5.5 | . | .
COc1ccc(C(=O)N/N=C/c2sc3ccccc3c2O)cc1 | 96.2* | 27.4 | 12.2 | ? | -15.8 | 0.3
C=CC[C@H](CC(=O)N(CCO)Cc1ccccc1)C(=O)N[C@H](COC(=O)[C@@H](CC=C)Cc1ccc(F)cc1)Cc1ccccc1 | -8.5 | . | . | -1.0 | . | .
CCn1c(=O)n(CC)c2cc(N3CCCC3)c(NC(=O)c3cc(Cl)ccc3OC)cc21 | 5.8 | -3.3 | 43.6 | 30.0 | ? | -1.3
Cc1ccc(NC(=O)C2(S(=O)(=O)c3ccc(Cl)cc3)CC2)cc1 | -2.8 | 1.3 | -0.6 | 1.2 | -3.2 | -1.8
Cc1nc(NC(=O)CN2CCCCC2)sc1C(=O)N(C)C | 1.9 | -0.3 | -9.9 | 12.0 | 14.3 | -2.0
COc1cccc(/C=N/Nc2nn3cnnc3c3ccccc23)c1 | 34.1 | 0.4 | -3.7 | 13.3 | 12.8 | 1.3
S=c1[nH]nc(-c2cc(-c3ccccc3)n[nH]2)n1/N=C/c1ccccc1 | -7.4 | -4.0 | 4.9 | -11.5 | 12.0 | 0.3
SMILES | Beta cell apopt | Calb FLC | T cruzi inh | CSC inhib | PolyA inhibitor | HIF activator
CCc1ccc(NC(=O)CSc2nc3nc(C)cc(C)n3n2)cc1 | -1.7 | 0.3 | -8.8 | 1.7 | 2.1 | -0.1
Cc1ccc(NC(=O)Nc2c(Cl)cccc2Cl)cn1 | -3.6 | -10.5 | 8.1 | 27.2 | -10.3 | -24.9
C[C@@H]1CC[C@]2(C(=O)O)CC[C@]3(C)C(=CCC4[C@]56CC[C@@](O)(OC5)C(C)(C)C6CC[C@]43C)C2[C@H]1C (stereo partly specified) | 2.8 | . | . | 96.1* | . | .
CCC1CCCCN1CCCNC(=O)Cn1ncn2nc(-c3ccc(OC)cc3)cc2c1=O (stereo unspecified) | -2.8 | 14.4 | 16.4 | 20.2 | -3.6 | 3.2
O=C(O)c1cccnc1SCc1ccccc1Cl | -4.8 | -38.3 | -10.4 | 6.4 | 10.7 | 108.1*
CCC(C)C(=O)Nc1nc(C)c(-c2csc(Nc3ccc(Cl)cc3)n2)s1 (stereo unspecified) | -1.5 | -2.0 | 58.5* | 34.4 | 9.6 | -3.0
CCC(=O)NC(=S)Nc1ccc(NC(=S)NC(=O)c2ccccc2)cc1 | . | 25.5 | 60.5* | . | -6.6 | 1.3
Nc1c(C(=O)c2ccccc2)sc(Nc2ccccc2)c1S(=O)(=O)c1ccccc1 | 12.6 | 5.7 | 55.5* | -2.0 | -33.4 | -0.3
O=C(c1cc([N+](=O)[O-])cc([N+](=O)[O-])c1)N(Cc1nnc(-c2ccccc2Cl)o1)C1CC1 | 15.9 | 15.1 | 75.3* | 28.6 | -28.4 | -0.6
O=S(=O)(Nc1cccc2cccnc12)c1ccc(S(=O)(=O)N2CCCC2)cc1 | 52.6 | 96.4* | 68.9* | 45.4 | -5.6 | 0.2
COc1cc(/C=C/c2ccc3cccc(O)c3n2)c(Br)cc1O | 38.9 | 15.3 | 55.8* | 96.0* | 19.7 | 5.0
CN(C)CCCN=Cc1c(O)n(Cc2ccc3c(c2)OCO3)c(=O)c2ccccc12 | 5.1 | 5.0 | 74.6* | -2.7 | 4.2 | 1.0
COc1ccc(Cl)cc1C(=O)N(Cc1nc(-c2cccc(C)c2)no1)C(C)C | 4.0 | 10.5 | 26.8 | 6.3 | -14.2 | -0.4
CC1CCC(C(C)C)C(OC(=O)Cn2c(-c3ccc(F)cc3)[n+](C)c3ccccc32)C1 (stereo unspecified) | 105.1* | . | . | 9.8 | . | .
Cc1cccc(C)c1NC(=O)CSCc1cccc(CSCC(=O)Nc2c(C)cccc2C)n1 | . | 0.6 | -24.9 | 2.8 | -6.4 | 0.1
CCCN(CC(=O)Nc1ccccc1C)C(=O)COc1c(C)cccc1C | -4.1 | . | . | . | . | .
CCCCN(C)CCNC(=O)C1CCN(S(=O)(=O)c2cccc3nsnc23)CC1 | 0.1 | 51.7 | 24.5 | 9.0 | 2.9 | 0.4
CCn1nnnc1NC(=O)c1cccc(OC)c1 | 0.0 | -1.1 | -18.3 | 9.8 | 11.3 | 2.7
Cc1cc(C)c2nc(N(CCCN(C)C)C(=O)c3ccc(S(=O)(=O)N4CC(C)OC(C)C4)cc3)sc2c1 (stereo unspecified) | . | -4.7 | 59.5* | -0.2 | 1.8 | 0.4
Cc1c(O)cccc1C(=O)N[C@@H](CSc1ccccc1)[C@H](O)CN1C[C@H]2CCCC[C@H]2C[C@H]1C(=O)NC(C)(C)C | 13.5 | 18.1 | 66.6*! | 77.5*! | 4.1 | 0.9
CC(C)COc1ccc(C(=O)Nc2ccc([N+](=O)[O-])cc2)cc1 | -2.4 | 14.8 | 2.8 | 12.1 | -17.8 | 15.2*
O=C(N/N=C/c1cc([N+](=O)[O-])ccc1Cl)c1cc(-c2ccccc2)nc2ccccc12 | 0.6 | 2.9 | -6.0 | -19.5 | 9.3 | 0.4
CN1/C(=C/C(=O)c2nc(S(C)(=O)=O)ncc2Cl)C(C)(C)c2ccccc21 | 60.8 | -16.0 | 39.8 | 111.1* | -34.4 | .
